target: Calcitonin gene-related peptide type 1 receptor (Homo sapiens, UniProt Q16602); experiment: CGRP1 receptor affinity on human neuroblastoma cells SK-N-MC, which selectively express the human CGRP1 receptor.
Outline: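 SK-N-MC membranes (cells grown in DMEM, detached with PBS/0.02% EDTA, homogenized, pellet in Tris buffer pH 7.40 with 1% BSA, 0.1% bacitracin, stored -80 °C) diluted 1:10 in assay buffer (50 mM Tris, 150 mM NaCl, 5 mM MgCl2, 1 mM EDTA, pH 7.40).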

Sequence of Calcitonin gene-related peptide type 1 receptor (Q16602 whole entry): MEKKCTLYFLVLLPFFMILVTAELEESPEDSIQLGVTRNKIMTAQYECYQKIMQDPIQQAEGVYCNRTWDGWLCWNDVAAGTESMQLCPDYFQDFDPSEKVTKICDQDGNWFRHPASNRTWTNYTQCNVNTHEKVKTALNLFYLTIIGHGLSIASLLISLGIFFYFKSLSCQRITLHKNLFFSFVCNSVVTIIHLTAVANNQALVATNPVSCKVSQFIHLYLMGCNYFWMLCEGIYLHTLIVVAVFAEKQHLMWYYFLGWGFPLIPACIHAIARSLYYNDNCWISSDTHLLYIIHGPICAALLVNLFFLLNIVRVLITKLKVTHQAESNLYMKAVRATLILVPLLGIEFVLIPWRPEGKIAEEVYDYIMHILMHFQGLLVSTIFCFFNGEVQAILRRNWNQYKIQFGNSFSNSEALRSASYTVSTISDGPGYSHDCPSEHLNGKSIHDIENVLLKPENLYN

Substance | IC50
H-YVPTNV-OH | No displacement
H-YVPTNVG-OH | No displacement
H-YVPTNVGS-OH | No displacement
H-YVPTNVGSE-OH | No displacement
H-YVPTNVGSEA-OH | No displacement

Continued, values first:

IC50 | Substance
No displacement | H-YVPTNFGSEAF-OH
No displacement | H-YVPTNVASEAF-OH
No displacement | H-YVPTNVFSEAF-OH
No displacement | H-YVPTNVGFEAF-OH
No displacement | H-YVPTNVGSEAA-OH
No displacement | H-YVPTNVGSEFF-OH
